Laboratory results taken from ChEMBL document CHEMBL1140705, “Synthesis and evaluation of N-methyl and S-methyl 11C-labeled 6-methylthio-2-(4'-N,N-dimethylamino)phenylimidazo[1,2-a]pyridines as radioligands for imaging beta-amyloid plaques in Alzheimer's disease” (J Med Chem, 2008).
One block for each molecule: values may come before it.

Tests used:
[1] = test system: Rattus norvegicus; assay: Ratio of brain radioactivity at maximal uptake to that at 60 min in iv dosed rat after 60 mins; conditions: in vivo, 1 h
[2] = molecular target: 5-hydroxytryptamine receptor 6 (Homo sapiens) (UniProt P50406); assay: Displacement of […] from 5HT6 receptor at 10 uM
[3] = molecular target: 5-hydroxytryptamine receptor 7 (Homo sapiens) (UniProt P34969); assay: Displacement of […] from 5HT7 receptor at 10 uM
[4] = molecular target: Alpha-1A adrenergic receptor (Homo sapiens) (UniProt P35348); assay: Displacement of […] from adrenergic Alpha-1A receptor at 10 uM
[5] = molecular target: Alpha-1B adrenergic receptor (Homo sapiens) (UniProt P35368); assay: Displacement of […] from adrenergic alpha-1b receptor at 10 uM
[6] = molecular target: Alpha-2A adrenergic receptor (Homo sapiens) (UniProt P08913); assay: Displacement of […] from adrenergic alpha-2a receptor at 10 uM
[7] = molecular target: Beta-2 adrenergic receptor (Homo sapiens) (UniProt P07550); assay: Displacement of […] from adrenergic beta 2 receptor at 10 uM
[8] = molecular target: D(1A) dopamine receptor (Homo sapiens) (UniProt P21728); assay: Displacement of […] from dopamine D1 receptor at 10 uM
[9] = molecular target: D(2) dopamine receptor (Homo sapiens) (UniProt P14416); assay: Displacement of […] from dopamine D2 receptor at 10 uM
[10] = molecular target: D(3) dopamine receptor (Homo sapiens) (UniProt P35462); assay: Displacement of […] from dopamine D3 receptor at 10 uM
[11] = molecular target: D(4) dopamine receptor (Homo sapiens) (UniProt P21917); assay: Displacement of […] from dopamine D4 receptor at 10 uM
[12] = molecular target: D(1B) dopamine receptor (Homo sapiens) (UniProt P21918); assay: Displacement of […] from dopamine D5 receptor at 10 uM
[13] = molecular target: Histamine H1 receptor (Homo sapiens) (UniProt P35367); assay: Displacement of […] from histamine H1 receptor at 10 uM
[14] = Lipophilicity, log D at pH 7.4; assay type: physicochemical; conditions: buffer
Outline: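 Shake-flask partition: 3-5 mg ligand in 0.1 M PBS pH 7.4 (6.0 mL) with n-octanol (1.0 mL), vortexed, shaken, held 10 min at room temperature, centrifuged 5000g. Both phases quantified by reverse-phase HPLC; P taken as organic/aqueous concentration ratio; n = 3.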

[15] = molecular target: 5-hydroxytryptamine receptor 1A (Homo sapiens) (UniProt P08908); assay: Displacement of […] from 5HT1A receptor at 10 uM
[16] = molecular target: 5-hydroxytryptamine receptor 1B (Homo sapiens) (UniProt P28222); assay: Displacement of […] from 5HT1B receptor at 10 uM
[17] = molecular target: 5-hydroxytryptamine receptor 1D (Homo sapiens) (UniProt P28221); assay: Displacement of […] from 5HT1D receptor at 10 uM
[18] = molecular target: 5-hydroxytryptamine receptor 1E (Homo sapiens) (UniProt P28566); assay: Displacement of […] from 5HT1E receptor at 10 uM
[19] = molecular target: 5-hydroxytryptamine receptor 2A (Homo sapiens) (UniProt P28223); assay: Displacement of […] from 5HT2A receptor at 10 uM
[20] = molecular target: 5-hydroxytryptamine receptor 2B (Homo sapiens) (UniProt P41595); assay: Displacement of […] from 5HT2B receptor at 10 uM
[21] = molecular target: 5-hydroxytryptamine receptor 2C (Homo sapiens) (UniProt P28335); assay: Displacement of […] from 5HT2C receptor at 10 uM
[22] = molecular target: 5-hydroxytryptamine receptor 3A (Homo sapiens) (UniProt P46098); assay: Displacement of […] from 5HT3 receptor at 10 uM
[23] = molecular target: 5-hydroxytryptamine receptor 5A (Homo sapiens) (UniProt P47898); assay: Displacement of […] from 5HT5A receptor at 10 uM
[24] = molecular target: Mu-type opioid receptor (Homo sapiens) (UniProt P35372); assay: Displacement of radioligand from mu opioid receptor at 10 uM
[25] = molecular target: Amyloid-beta precursor protein (Homo sapiens, UniProt P05067); assay: Binding affinity to beta amyloid plaque in human Alzheimer's disease brain tissue; assay type: tissue-based
Outline: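 Competition binding in human AD brain homogenate (1:500 in PBS) against [3H]PIB (0.4 nM), displacer 10^-10 to 10^-5 M from DMSO dilutions, total volume 1.0 mL PBS, 2 h at 37 °C; filtration on polyethyleneimine-treated GF/B, PBS washes, scintillation counting. One-site competition fit; Ki by Cheng-Prusoff using KD from homologous displacement Scatchard analysis.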

[26] = Stability in rat whole blood after 60 mins; assay type: ADME, tissue-based; conditions: read-out: Stability
Outline: (§1)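 No-carrier-added [11C] tracer (25.0 µCi monkey, 46.5 µCi rat) in 1 mL whole blood, shaken at 37 °C. Aliquots taken at 60 and 90 min into acetonitrile spiked with carrier, centrifuged, and supernatant radio-HPLC gives percent unchanged. Pellet counting gives extraction recovery.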

[27] = Stability in rat brain after 60 mins; assay type: ADME, tissue-based; conditions: read-out: Stability
Outline: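 Rat brain (1.75 g) homogenized in saline on ice and incubated with formulated [11C] tracer (186 µCi) at 37 °C with shaking. Aliquots quenched into carrier-spiked acetonitrile, centrifuged, and supernatant analysed by radio-HPLC for percent unchanged.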

[28] = Stability in monkey whole blood after 30 mins; assay type: ADME, tissue-based, Macaca mulatta; conditions: rhesus monkey, read-out: Stability
[29] = Stability in monkey whole blood after 90 mins; assay type: ADME, tissue-based, Macaca mulatta; conditions: rhesus monkey, read-out: Stability
Outline: as §1

[30] = test system: Plasma; assay: Biodistribution in rat plasma at 0.9 to 1.9 Ci/umol, penile iv after 2.33 mins; assay type: ADME, organism-based; conditions: in vivo, 140 s
Outline: (§2)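 No-carrier-added [11C] tracer (0.82-3.6 mCi) given by penile vein to rats, killed at 2.33, 2.83 or 30 min. Brain tissue extracted and homogenized in acetonitrile/water with carrier, plasma treated likewise, urine analysed directly, all by reverse-phase radio-HPLC. Radioactivity normalized to injected dose and body weight as % SUV, split into parent and three radiometabolites.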

[31] = test system: Cerebellum; assay: Biodistribution in rat cerebellum at 0.9 to 1.9 Ci/umol, penile iv after 2.83 mins; assay type: ADME, organism-based; conditions: in vivo, 170 s
Outline: as §2

[32] = test system: Cerebrum; assay: Biodistribution in rat cerebrum at 0.9 to 1.9 Ci/umol, penile iv after 2.83 mins; assay type: ADME, organism-based; conditions: in vivo, 170 s
Outline: as §2

[33] = test system: Plasma; assay: Biodistribution in rat plasma at 0.9 to 1.9 Ci/umol, penile iv after 2.83 mins; assay type: ADME, organism-based; conditions: in vivo, 170 s
Outline: as §2

[34] = test system: Rattus norvegicus; assay: Biodistribution in rat urine at 0.9 to 1.9 Ci/umol, penile iv after 2.83 mins; assay type: ADME, organism-based; conditions: in vivo, 170 s
Outline: as §2

[35] = test system: Cerebellum; assay: Biodistribution in rat cerebellum at 0.9 to 1.9 Ci/umol, penile iv after 30 mins; assay type: ADME, organism-based; conditions: in vivo, 0.5 h
Outline: as §2

[36] = test system: Cerebrum; assay: Biodistribution in rat cerebrum at 0.9 to 1.9 Ci/umol, penile iv after 30 mins; assay type: ADME, organism-based; conditions: in vivo, 0.5 h
Outline: as §2

[37] = test system: Plasma; assay: Biodistribution in rat plasma at 0.9 to 1.9 Ci/umol, penile iv after 30 mins; assay type: ADME, organism-based; conditions: in vivo, 0.5 h
Outline: as §2

[38] = test system: Cerebellum; assay: Biodistribution in rat cerebellum at 22.94 umol/kg bolus injection after 10 mins; assay type: ADME, organism-based; conditions: in vivo
Outline: (§3)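 Carrier-added [11C] tracer (carrier 22.94 µmol/kg) injected as bolus into one rat, tissues and plasma taken at 10 min. Samples extracted into acetonitrile and analysed by radio-HPLC. Results given as % SUV, partitioned into parent and radiometabolites A-C.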

[39] = test system: Cerebrum; assay: Biodistribution in rat cerebrum at 22.94 umol/kg bolus injection after 10 mins; assay type: ADME, organism-based; conditions: in vivo
Outline: as §3

[40] = test system: Plasma; assay: Biodistribution in rat plasma at 22.94 umol/kg bolus injection after 10 mins; assay type: ADME, organism-based; conditions: in vivo
Outline: as §3

[41] = test system: Plasma; assay: Drug level in monkey plasma at 1.35 Ci/umol after 10 mins; assay type: ADME, cell-free, Macaca mulatta; conditions: rhesus monkey
Outline: (§4)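 Two monkey experiments with no-carrier-added [11C] tracer given iv. Anticoagulated venous blood drawn at 10 and 30 min, plasma analysed by radio-HPLC. Parent fraction reported as percent of plasma radioactivity and as % SUV.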

[42] = test system: Plasma; assay: Drug level in monkey plasma at 1.35 Ci/umol after 30 mins; assay type: ADME, cell-free, Macaca mulatta; conditions: rhesus monkey, 0.5 h
Outline: as §4

[43] = Radiochemical stability after 3 hrs at pH 7.5; assay type: physicochemical; conditions: pH 7.5, 3 h
Outline: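 Purity of formulated tracer (saline with ethanol and polysorbate 80, pH ~7.5) followed over 3 h by radio-HPLC on a C18 column, MeOH/H2O/Et3N 70:30:0.1.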

[44] = Biodistribution in rat cerebrum at 0.9 to 1.9 Ci/umol, penile iv after 2.33 mins; conditions: in vivo, 140 s
[45] = test system: Mus musculus; assay: Ratio of brain radioactivity at maximal uptake to that at 60 min in iv dosed mouse after 60 mins; conditions: in vivo, 1 h

Chain of Amyloid-beta precursor protein (P05067 whole entry): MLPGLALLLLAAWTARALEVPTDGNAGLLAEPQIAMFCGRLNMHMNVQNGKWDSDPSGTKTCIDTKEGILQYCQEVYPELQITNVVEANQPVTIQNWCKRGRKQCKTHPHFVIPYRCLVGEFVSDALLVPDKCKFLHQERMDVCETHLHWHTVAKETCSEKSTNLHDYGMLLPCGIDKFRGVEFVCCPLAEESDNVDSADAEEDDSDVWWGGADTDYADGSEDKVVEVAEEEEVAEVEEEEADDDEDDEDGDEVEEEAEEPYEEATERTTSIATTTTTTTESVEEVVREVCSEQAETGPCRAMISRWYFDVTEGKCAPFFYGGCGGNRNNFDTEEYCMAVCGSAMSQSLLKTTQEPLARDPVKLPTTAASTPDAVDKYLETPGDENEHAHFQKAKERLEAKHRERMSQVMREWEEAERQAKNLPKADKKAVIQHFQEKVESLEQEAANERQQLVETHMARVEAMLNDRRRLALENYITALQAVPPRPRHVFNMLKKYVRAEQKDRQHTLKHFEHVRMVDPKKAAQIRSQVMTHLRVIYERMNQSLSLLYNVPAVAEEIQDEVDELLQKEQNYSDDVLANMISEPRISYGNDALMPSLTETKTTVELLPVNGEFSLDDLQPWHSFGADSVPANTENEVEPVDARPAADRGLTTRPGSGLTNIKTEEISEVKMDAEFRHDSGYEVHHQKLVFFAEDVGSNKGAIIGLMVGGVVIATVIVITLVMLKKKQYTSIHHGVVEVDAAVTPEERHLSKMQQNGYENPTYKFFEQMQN
Chain of D(2) dopamine receptor (Homo sapiens) (P14416 whole entry): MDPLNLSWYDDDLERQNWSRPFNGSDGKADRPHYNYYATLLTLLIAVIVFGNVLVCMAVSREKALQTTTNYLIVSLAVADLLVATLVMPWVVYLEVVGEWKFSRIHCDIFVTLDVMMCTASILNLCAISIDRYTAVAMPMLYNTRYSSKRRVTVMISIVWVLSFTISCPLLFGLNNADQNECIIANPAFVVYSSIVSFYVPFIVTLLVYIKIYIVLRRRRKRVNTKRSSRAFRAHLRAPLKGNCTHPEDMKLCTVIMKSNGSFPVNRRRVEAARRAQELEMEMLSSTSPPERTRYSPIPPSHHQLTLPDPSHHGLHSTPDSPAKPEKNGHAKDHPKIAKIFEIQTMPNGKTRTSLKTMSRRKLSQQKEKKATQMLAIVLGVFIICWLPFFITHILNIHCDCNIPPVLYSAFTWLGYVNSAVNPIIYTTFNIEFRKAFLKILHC
Chain of 5-hydroxytryptamine receptor 2B (Homo sapiens) (P41595 whole entry): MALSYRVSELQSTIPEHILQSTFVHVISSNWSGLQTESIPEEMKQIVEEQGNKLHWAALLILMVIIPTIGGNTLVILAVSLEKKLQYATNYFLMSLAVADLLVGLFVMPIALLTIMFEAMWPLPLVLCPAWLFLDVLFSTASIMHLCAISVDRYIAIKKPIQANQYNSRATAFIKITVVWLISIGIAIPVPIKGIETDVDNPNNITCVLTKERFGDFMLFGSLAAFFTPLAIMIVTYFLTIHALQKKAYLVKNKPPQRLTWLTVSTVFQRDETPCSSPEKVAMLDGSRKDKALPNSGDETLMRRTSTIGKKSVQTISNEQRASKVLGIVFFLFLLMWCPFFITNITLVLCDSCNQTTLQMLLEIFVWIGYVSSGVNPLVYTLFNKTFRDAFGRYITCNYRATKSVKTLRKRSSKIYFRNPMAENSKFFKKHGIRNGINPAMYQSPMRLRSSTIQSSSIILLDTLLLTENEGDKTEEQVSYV
Chain of 5-hydroxytryptamine receptor 7 (Homo sapiens) (P34969 whole entry): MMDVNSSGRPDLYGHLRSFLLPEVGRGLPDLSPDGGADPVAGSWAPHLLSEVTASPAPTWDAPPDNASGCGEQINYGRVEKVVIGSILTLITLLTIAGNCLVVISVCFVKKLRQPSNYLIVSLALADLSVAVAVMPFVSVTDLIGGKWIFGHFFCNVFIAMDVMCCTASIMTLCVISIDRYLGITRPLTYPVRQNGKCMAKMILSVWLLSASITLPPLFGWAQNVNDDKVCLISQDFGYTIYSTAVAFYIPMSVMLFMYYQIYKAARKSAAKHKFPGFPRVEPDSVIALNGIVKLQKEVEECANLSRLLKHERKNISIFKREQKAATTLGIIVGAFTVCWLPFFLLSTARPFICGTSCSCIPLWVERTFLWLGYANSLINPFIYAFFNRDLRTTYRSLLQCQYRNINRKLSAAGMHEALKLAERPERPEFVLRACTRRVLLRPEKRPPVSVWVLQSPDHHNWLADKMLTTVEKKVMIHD
Chain of D(1B) dopamine receptor (Homo sapiens) (P21918 whole entry): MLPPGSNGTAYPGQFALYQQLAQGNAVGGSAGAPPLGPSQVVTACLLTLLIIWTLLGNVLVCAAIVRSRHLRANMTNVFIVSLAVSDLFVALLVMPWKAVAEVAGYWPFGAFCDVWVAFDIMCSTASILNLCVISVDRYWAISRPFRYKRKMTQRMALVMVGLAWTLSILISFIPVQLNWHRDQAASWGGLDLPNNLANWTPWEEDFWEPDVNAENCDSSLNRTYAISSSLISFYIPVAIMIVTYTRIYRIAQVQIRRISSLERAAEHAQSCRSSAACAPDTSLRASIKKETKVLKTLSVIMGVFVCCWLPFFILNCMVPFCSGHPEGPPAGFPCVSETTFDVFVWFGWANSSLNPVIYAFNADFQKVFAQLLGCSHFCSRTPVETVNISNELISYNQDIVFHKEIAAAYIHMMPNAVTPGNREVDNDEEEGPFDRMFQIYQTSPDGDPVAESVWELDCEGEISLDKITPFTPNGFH
Chain of D(4) dopamine receptor (Homo sapiens) (P21917 whole entry): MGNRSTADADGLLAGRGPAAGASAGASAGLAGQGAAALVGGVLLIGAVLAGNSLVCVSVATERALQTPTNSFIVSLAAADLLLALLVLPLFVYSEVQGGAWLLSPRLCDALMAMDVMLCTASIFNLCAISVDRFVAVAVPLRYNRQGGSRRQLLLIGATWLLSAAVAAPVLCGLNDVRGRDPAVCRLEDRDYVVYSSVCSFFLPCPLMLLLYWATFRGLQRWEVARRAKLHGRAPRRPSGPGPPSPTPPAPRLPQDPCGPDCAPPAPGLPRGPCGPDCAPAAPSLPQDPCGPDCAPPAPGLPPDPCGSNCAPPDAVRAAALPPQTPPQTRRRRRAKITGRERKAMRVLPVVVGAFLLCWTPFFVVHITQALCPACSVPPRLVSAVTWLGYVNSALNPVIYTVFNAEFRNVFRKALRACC
Chain of 5-hydroxytryptamine receptor 2C (Homo sapiens) (P28335 whole entry): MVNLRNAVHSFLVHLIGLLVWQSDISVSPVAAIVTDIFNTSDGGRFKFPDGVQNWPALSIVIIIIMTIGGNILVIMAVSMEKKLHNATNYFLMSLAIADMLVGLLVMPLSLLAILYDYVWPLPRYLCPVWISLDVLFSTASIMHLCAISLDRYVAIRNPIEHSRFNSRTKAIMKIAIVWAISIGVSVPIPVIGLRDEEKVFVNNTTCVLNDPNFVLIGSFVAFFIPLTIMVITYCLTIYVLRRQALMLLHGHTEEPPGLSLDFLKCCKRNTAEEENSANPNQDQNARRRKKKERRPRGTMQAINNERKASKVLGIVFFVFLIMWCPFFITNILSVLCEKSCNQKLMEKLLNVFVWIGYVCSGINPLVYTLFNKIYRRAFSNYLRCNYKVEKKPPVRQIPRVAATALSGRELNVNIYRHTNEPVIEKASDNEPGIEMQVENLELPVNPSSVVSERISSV
Chain of 5-hydroxytryptamine receptor 5A (Homo sapiens) (P47898 whole entry): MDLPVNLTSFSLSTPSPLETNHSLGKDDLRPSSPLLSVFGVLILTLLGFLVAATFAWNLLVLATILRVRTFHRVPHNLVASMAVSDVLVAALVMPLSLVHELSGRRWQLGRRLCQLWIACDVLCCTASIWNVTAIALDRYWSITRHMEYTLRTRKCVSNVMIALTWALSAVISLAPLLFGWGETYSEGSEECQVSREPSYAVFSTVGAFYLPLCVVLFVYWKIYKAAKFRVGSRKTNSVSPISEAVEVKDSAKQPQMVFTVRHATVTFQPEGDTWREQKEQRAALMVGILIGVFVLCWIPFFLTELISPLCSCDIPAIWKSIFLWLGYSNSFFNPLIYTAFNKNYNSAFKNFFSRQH
Chain of 5-hydroxytryptamine receptor 1A (Homo sapiens) (P08908 whole entry): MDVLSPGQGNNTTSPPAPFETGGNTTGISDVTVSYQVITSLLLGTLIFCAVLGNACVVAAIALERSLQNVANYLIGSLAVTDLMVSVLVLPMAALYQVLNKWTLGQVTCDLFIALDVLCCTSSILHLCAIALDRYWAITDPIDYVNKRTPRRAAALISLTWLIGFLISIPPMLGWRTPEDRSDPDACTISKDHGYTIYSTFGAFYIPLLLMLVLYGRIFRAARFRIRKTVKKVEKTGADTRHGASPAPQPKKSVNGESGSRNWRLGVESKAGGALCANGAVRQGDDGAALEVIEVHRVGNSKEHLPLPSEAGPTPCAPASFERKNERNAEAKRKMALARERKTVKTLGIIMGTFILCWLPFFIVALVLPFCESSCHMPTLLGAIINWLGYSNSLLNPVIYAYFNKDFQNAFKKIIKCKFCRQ
Chain of Alpha-2A adrenergic receptor (Homo sapiens) (P08913 whole entry): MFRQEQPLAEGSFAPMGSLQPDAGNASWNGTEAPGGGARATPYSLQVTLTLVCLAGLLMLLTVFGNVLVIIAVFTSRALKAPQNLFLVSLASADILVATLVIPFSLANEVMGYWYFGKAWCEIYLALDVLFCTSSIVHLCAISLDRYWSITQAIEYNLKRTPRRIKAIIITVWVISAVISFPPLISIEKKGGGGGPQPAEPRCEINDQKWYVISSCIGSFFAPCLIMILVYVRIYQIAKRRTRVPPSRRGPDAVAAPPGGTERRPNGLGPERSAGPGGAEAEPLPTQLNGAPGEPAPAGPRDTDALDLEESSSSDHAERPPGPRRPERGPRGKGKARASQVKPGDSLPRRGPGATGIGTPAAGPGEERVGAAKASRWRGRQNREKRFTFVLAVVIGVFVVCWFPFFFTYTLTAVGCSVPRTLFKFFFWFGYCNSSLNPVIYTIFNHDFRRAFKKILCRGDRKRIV

- Ratio [1]: 6.1
SMILES: CSc1ccc2nc(-c3ccc(N(C)[11CH3])cc3)cn2c1

- Activity [2]: < 50%
- Activity [3]: < 50%
- Activity [4]: < 50%
- Activity [5]: < 50%
- Activity [6]: < 50%
- Activity [7]: < 50%
- Activity [8]: < 50%
- Activity [9]: < 50%
- Activity [10]: < 50%
- Activity [11]: < 50%
- Activity [12]: < 50%
- Activity [13]: < 50%
- logD [14]: 4.1
- Activity [15]: < 50%
- Activity [16]: < 50%
- Activity [17]: < 50%
- Activity [18]: < 50%
- Activity [19]: < 50%
- Activity [20]: < 50%
- Activity [21]: < 50%
- Activity [22]: < 50%
- Activity [23]: < 50%
- inhibition [24]: < 50%
SMILES: CSc1ccc2nc(-c3ccc(N(C)C)cc3)cn2c1

- Ki [25]: 80 nM
- logD [14]: 3.6
SMILES: CNc1ccc(-c2cn3cc(SC)ccc3n2)cc1

- Ki [25]: 205 nM
- logD [14]: 3.6
SMILES: COC(=O)CCSc1ccc2nc(-c3ccc(N(C)C)cc3)cn2c1

- remaining at 1 h [26]: 91%
- remaining at 1 h [27]: 93.6%
- remaining at 0.5 h [28]: 96.2%
- remaining at 1.5 h [29]: 94.5%
- Drug uptake [30]: 9.57%
- Drug uptake [31]: 31.9%
- Drug uptake [32]: 30.2%
- Drug uptake [33]: 9.15%
- Drug uptake [34]: 25.7%
- Drug uptake [35]: 18.6%
- Drug uptake [36]: 13%
- Drug uptake [37]: 0.2%
- Drug uptake [38]: 83.1%
- Drug uptake [39]: 80.9%
- Drug uptake [40]: 55.3%
- Activity [41]: 12.4%
- Activity [42]: 3.5%
- Stability [43]: Stable
- Drug uptake [44]: 41.9%
- Ratio [1]: 18.7
- Ratio [45]: 11.1
SMILES: CN(C)c1ccc(-c2cn3cc(S[11CH3])ccc3n2)cc1

- logD [14]: 3.58
SMILES: CN(C)c1ccc(-c2cn3cc(I)ccc3n2)cc1

- Ki [25]: 377 nM
- logD [14]: 2.6
SMILES: CSc1ccc2nc(-c3ccc(N)cc3)cn2c1
